Measurements reported in ChEMBL document CHEMBL4627265, “Optimization of 8-oxoadenines with toll-like-receptor 7 and 8 activity” (Bioorg Med Chem Lett, 2020).
Calls of active or inactive are those of the source.

How the values were obtained:
Format in all cases: cell-based
[1] = target: T1, Toll-like receptor 7 (Homo sapiens) (UniProt Q9NYK1); test: Agonist activity at TLR7 in human PBMC assessed as induction of plasmacytoid dendritic cell maturation by measuring CD80 level at 0.1 uM after 6 hrs by flow cytometry
T1 sequence (whole entry): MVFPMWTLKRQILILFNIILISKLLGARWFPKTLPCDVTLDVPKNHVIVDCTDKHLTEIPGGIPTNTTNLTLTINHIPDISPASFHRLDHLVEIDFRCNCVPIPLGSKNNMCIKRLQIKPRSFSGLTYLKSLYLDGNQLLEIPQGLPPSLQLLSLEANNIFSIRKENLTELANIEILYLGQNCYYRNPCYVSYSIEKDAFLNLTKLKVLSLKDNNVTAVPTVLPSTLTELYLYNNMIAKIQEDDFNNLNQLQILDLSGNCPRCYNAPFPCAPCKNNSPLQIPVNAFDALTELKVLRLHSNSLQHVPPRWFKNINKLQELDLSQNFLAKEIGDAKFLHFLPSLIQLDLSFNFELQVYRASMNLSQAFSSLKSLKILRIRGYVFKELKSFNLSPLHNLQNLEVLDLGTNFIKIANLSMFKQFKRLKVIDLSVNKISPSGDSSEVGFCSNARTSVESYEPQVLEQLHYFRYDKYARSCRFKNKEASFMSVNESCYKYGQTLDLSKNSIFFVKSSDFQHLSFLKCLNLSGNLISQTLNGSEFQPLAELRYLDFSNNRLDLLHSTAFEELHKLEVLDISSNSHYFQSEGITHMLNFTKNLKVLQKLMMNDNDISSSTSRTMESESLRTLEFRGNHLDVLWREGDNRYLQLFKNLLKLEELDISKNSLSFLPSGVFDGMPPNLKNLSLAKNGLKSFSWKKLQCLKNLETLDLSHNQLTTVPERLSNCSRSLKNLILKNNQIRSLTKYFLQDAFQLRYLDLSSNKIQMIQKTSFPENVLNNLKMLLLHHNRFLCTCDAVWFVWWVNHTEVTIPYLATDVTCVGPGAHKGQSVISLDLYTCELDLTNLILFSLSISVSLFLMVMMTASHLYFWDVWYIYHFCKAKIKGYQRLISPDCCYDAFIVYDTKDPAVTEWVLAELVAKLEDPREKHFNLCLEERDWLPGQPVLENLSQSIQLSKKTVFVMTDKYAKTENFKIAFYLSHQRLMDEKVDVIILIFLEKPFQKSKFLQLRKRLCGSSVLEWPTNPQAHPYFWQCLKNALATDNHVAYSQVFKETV
How it was run: (§1)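 hPBMCs stimulated 6 h at a single 0.1 μM dose; HLA-DR, MHC-I, CD80 and CD86 on mDCs and pDCs measured by flow cytometry, expressed as fold change versus unstimulated cells. Mean ± SD of three independent experiments in three different donors.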

[2] = target: T2, Toll-like receptor 8 (Homo sapiens) (UniProt Q9NR97); test: Agonist activity at TLR8 in human PBMC assessed as induction of myeloid dendritic cell maturation by measuring CD80 level at 0.1 uM after 6 hrs by flow cytometry; how it was run: as §1
T2 sequence (whole entry): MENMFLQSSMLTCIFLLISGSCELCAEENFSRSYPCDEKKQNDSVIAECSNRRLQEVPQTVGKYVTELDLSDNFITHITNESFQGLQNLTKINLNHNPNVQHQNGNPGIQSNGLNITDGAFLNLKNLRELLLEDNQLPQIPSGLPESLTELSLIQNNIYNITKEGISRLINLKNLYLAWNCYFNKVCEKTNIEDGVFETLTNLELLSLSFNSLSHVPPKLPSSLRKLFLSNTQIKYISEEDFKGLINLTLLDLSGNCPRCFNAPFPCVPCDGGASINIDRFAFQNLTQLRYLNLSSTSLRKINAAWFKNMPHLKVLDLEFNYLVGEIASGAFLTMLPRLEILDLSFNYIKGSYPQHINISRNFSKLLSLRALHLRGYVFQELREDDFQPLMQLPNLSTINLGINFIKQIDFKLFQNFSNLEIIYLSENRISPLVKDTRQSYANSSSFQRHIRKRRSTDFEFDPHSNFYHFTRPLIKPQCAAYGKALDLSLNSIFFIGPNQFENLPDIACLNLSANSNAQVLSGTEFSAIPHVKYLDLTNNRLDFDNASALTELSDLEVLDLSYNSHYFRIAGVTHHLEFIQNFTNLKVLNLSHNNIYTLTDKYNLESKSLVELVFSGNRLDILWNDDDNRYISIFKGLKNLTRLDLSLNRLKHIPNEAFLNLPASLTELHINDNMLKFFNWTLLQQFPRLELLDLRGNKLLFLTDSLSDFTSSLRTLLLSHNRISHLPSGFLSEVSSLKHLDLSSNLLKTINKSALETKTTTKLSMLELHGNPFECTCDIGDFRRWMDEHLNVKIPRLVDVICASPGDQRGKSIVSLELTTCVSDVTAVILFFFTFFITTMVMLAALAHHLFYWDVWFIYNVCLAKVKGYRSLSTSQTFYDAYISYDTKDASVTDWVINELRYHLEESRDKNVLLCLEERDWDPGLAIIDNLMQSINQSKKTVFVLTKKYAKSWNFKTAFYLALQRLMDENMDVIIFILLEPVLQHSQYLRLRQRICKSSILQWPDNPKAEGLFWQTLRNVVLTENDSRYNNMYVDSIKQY

[3] = target: T1, Toll-like receptor 7 (Homo sapiens); test: Agonist activity at TLR7 in human PBMC assessed as induction of plasmacytoid dendritic cell maturation by measuring MHC-1 level at 0.1 uM after 6 hrs by flow cytometry; how it was run: as §1
[4] = target: T2, Toll-like receptor 8 (Homo sapiens); test: Agonist activity at TLR8 in human PBMC assessed as induction of myeloid dendritic cell maturation by measuring CD86 level at 0.1 uM after 6 hrs by flow cytometry; how it was run: as §1
[5] = target: Toll-like receptor 3 (Homo sapiens) (UniProt O15455); test: Agonist activity at human TLR3 expressed in HEK293 cells by SEAP reporter gene assay
Sequence of Toll-like receptor 3 (Homo sapiens) (O15455 whole entry): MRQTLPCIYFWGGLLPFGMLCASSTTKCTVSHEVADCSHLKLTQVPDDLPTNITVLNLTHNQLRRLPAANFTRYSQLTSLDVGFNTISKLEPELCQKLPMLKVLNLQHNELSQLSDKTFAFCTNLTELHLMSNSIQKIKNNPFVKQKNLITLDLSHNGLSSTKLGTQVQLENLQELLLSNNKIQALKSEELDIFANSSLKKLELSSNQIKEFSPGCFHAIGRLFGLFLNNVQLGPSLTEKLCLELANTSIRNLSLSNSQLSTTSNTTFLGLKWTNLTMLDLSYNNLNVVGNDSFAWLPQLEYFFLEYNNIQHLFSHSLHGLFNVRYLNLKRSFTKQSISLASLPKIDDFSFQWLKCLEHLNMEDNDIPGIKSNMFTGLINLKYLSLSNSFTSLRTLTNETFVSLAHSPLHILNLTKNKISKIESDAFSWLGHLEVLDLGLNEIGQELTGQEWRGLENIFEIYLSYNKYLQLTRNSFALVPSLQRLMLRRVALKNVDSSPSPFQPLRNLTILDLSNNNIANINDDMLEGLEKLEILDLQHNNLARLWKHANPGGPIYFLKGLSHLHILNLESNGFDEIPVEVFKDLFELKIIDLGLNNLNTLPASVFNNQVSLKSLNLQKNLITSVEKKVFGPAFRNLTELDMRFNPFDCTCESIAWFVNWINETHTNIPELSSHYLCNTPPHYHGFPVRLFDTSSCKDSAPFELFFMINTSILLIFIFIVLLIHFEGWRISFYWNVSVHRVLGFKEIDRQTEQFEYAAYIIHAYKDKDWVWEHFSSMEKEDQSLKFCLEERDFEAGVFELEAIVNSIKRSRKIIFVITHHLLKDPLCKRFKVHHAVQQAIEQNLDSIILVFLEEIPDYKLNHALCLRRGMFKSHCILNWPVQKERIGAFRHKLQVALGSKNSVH

Measured: Activity

Nc1nc(OCCCCO)nc2c1[nH]c(=O)n2CC1CCNCC1
inactive: all assays above
